# Results reported in publication PMC7701984 (Journal of medicinal chemistry, 2019).
# Marks after values point to notes of the source that are not given here.
# Tests used:
# Vγ9Vδ2 T cells [1] = assay: Vγ9Vδ2 T cell proliferation assay; assay type: cell-based, human; settings: for T cell expansion above non-stimulated baseline: positive controls at 0.1 μM; for signs of Vγ9Vδ2 T cell stimulation: proliferation assay, Supplemental Figure S1C–D
# wt-BFI domain of BTN3A1 = wt-BFI domain of BTN3A1 (Homo sapiens, UniProt O00481); assay: GDP-BODIPY fluorescence polarization competitive binding assay, wt-BFI; settings: n ≥ 3
# Sequence of wt-BFI domain of BTN3A1 (O00481 272-513 limits assumed): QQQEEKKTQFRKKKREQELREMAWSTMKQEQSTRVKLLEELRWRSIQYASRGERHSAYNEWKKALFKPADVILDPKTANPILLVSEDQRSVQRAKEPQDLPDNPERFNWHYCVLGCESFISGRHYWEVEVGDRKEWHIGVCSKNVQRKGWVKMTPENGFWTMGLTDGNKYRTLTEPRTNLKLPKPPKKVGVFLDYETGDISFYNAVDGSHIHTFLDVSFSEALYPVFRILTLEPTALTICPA
# BTN3A1 BFI(W421A) = BTN3A1 BFI(W421A) (Homo sapiens, UniProt O00481, W421A); assay: GDP-BODIPY fluorescence polarization competitive binding assay, BFI; settings: n ≥ 3
# Sequence of BTN3A1 BFI(W421A) (O00481 272-513 W421A limits assumed): as the sequence (O00481 272-513 limits assumed) above, with W150A counted along it
# BTN3A1 BFI(M424A) = BTN3A1 BFI(M424A) (Homo sapiens, UniProt O00481, M424A); assay: as above; settings: n ≥ 3, ambiguous, approximate slope estimated by GraphPad
# Sequence of BTN3A1 BFI(M424A) (O00481 272-513 M424A limits assumed): as the sequence (O00481 272-513 limits assumed) above, with M153A counted along it
# BTN3A1 BFI(R442A) = BTN3A1 BFI(R442A) (Homo sapiens, UniProt O00481, R442A); assay: as above; settings: n ≥ 3
# Sequence of BTN3A1 BFI(R442A) (O00481 272-513 R442A limits assumed): as the sequence (O00481 272-513 limits assumed) above, with R171A counted along it
# BTN3A1 BFI(R448A) = BTN3A1 BFI(R448A) (Homo sapiens, UniProt O00481, R448A); assay: as above; settings: n ≥ 3
# Sequence of BTN3A1 BFI(R448A) (O00481 272-513 R448A limits assumed): as the sequence (O00481 272-513 limits assumed) above, with R177A counted along it
# BTN3A1 BFI(R499A) = BTN3A1 BFI(R499A) (Homo sapiens, UniProt O00481, R499A); assay: as above; settings: n ≥ 3
# Sequence of BTN3A1 BFI(R499A) (O00481 272-513 R499A limits assumed): as the sequence (O00481 272-513 limits assumed) above, with R228A counted along it
# BFI = settings: read-out: ITC Kd for BFI; previous ITC experiments; cited from earlier work
# [2] = system: Human PBMCs containing naïve Vγ9Vδ2 T cells; assay: IFN-γ production of PBMCs by ELISA; assay type: cell-based; settings: for EC50: Homo sapiens, PBMC, 48 h, read-out: IFN-γ EC50 (μM) with 95% CI
# Vγ9Vδ2 T cells [3] = settings: read-out: Proliferation EC50 (μM) with 95% CI; footnote a; ref Hsiao 2014; cited from earlier work
# BTN3A1 = settings: previously reported ITC experiments; no reference given; cited from earlier work
# [4] = system: peripheral blood mononuclear cells (PBMCs); assay: Ligand uptake: disappearance of prodrug from media incubated with PBMCs; assay type: in vitro ADME; settings: 10 μM with PBMCs, 24 hours, 37 °C
# Outline: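 PBMCs at 1,000,000 cells/mL in T cell media were incubated at 37 °C with test prodrug at 10 μM final, or with media alone. Samples were taken at 0, 6, 24 and 48 h and spun. The supernatant was mixed with acetonitrile, re-spun and stored at −20 °C. UPLC-MS used a C18 column with a 25–80% acetonitrile gradient over 8 min. The integrated molecular-ion signal was expressed relative to t = 0.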
# [5] = dose-response, 48 hours, concentration not given
compound,measurement,setting,value
"C/C(=C\COP(=O)(O)OP(=O)(O)O)CO [Compound 1, (E)-4-hydroxy-3-methyl-but-2-enyl diphosphate]",T cell expansion above non-stimulated baseline,Vγ9Vδ2 T cells [1],significantly expanded T cells
same,Probe displacement (mP) range with 95% CI,wt-BFI domain of BTN3A1,30.6 (25 – 36) mP
same,Probe displacement (mP) range with 95% CI,BTN3A1 BFI(W421A),56.7 (40 – 73) ^* mP
same,Probe displacement (mP) range with 95% CI,BTN3A1 BFI(M424A),59.1^a (38 – 81) ^* mP
same,Probe displacement (mP) range with 95% CI,BTN3A1 BFI(R442A),19.4 (13 – 26) mP
same,Probe displacement (mP) range with 95% CI,BTN3A1 BFI(R448A),26.2 (12 – 40) mP
same,Probe displacement (mP) range with 95% CI,BTN3A1 BFI(R499A),55.0 (21 – 78) ^* mP
same,Kd,BFI,2360 nM
"O=P(O)(O)C(O)(Cn1ccnc1)P(=O)(O)O [Compound 4, zoledronate]",stimulation of IFN-γ production,[2]; [5],Neither zoledronate (4) nor sodium diphosphate stimulated IFN-γ production
C/C(=C\CCP(=O)(O)O)CO [Compound 5],EC50,Vγ9Vδ2 T cells [3],4 µM
same,ITC dissociation constant (Kd),BTN3A1,not calculable
C/C(=C\CCP(=O)(OCOC(=O)C(C)(C)C)OCOC(=O)C(C)(C)C)CO [Compound 6],T cell expansion above non-stimulated baseline,Vγ9Vδ2 T cells [1],significantly expanded T cells
same,parent ion detected in media relative to t = 0,[4],less than 1%
C/C(=C\CCP(=O)(O)CP(=O)(O)O)CO [Compound 7],stimulation of IFN-γ production at 100 μM,"[2]; 100 μM, 48 hours",did stimulate IFN-γ production
same,EC50,[2],> 100 µM
C/C(=C\CCP(=O)(CP(=O)(OCOC(=O)C(C)(C)C)OCOC(=O)C(C)(C)C)OCOC(=O)C(C)(C)C)CO (centres unmarked) [Compound 8],IFN-γ potency of prodrug 8 relative to its salt 7,[2],100 times
same,EC50,[2],> 1 µM
"C/C(=C\CCCCP(=O)(OCOC(=O)C(C)(C)C)OCOC(=O)C(C)(C)C)CO [Compound 11, (E)-(((7-hydroxy-6-methylhept-5-en-1-yl)phosphoryl)bis(oxy))bis(methylene) bis(2,2-dimethylpropanoate)]",stimulation of T cell proliferation,Vγ9Vδ2 T cells [1]; concentrations up to 100 μM,neither prodrug 11 nor salt 10 (Supplemental Figure S1B) stimulated T cell proliferation
same,stimulation of IFN-γ production,"[2]; concentrations up to 100 μM, 48 hours",did not stimulate
same,parent ion detected in media relative to t = 0,[4],less than 1%
"CC(C)=CCCCCP(=O)(OCOC(=O)C(C)(C)C)OCOC(=O)C(C)(C)C [Compound 14, (((6-Methylhept-5-en-1-yl)phosphoryl)bis(oxy))bis(methylene) bis(2,2-dimethylpropanoate)]",signs of Vγ9Vδ2 T cell stimulation,Vγ9Vδ2 T cells [1],neither intermediate 14 nor 15 displayed signs of Vγ9Vδ2 T cell stimulation
"COP(=O)(CCCC/C=C(\C)CO)OC [Compound 15, Dimethyl (E)-(7-hydroxy-6-methylhept-5-en-1-yl) phosphonate]",signs of Vγ9Vδ2 T cell stimulation,Vγ9Vδ2 T cells [1],neither intermediate 14 nor 15 displayed signs of Vγ9Vδ2 T cell stimulation
"O=P([O-])([O-])OP(=O)([O-])[O-].[Na+].[Na+].[Na+].[Na+] [NaPP, sodium diphosphate]",stimulation of IFN-γ production,[2]; [5],Neither zoledronate (4) nor sodium diphosphate stimulated IFN-γ production
